Laboratory results from ChEMBL document CHEMBL4699542, “Design and synthesis of novel methoxypyridine-derived gamma-secretase modulators” (Bioorg Med Chem, 2020).
Converted amounts (≈) assume the structure as drawn. The source made the active and inactive calls. The rule behind the calls is not given here.

Experiments:
[1] = Kinetic aqueous solubility of the compound in pH 7.4 PBS buffer by UV/Visible absorbance analysis; type: physicochemical; settings: read-out: Kinetic_solubility
Procedure, shortened: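 Kinetic solubility determined in PBS at pH 7.4 by UV/Vis absorbance, reported in μM.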

Gamma-secretase [2] = experiment: Modulation of gamma secretase in human SH-SY5Y cells overexpressing wild type APP751 assessed as inhibition of amyloid beta (35 to 42 residues) formation incubated for overnight by ELISA; type: cell-based
Procedure, shortened: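 SHSY5Y-APP751 cells plated at 75K/well and incubated overnight at 37 °C, then treated 24 h over 10 concentrations ([…]–10 μM, 1:3.16 steps, in duplicate). Medium Aβ42 measured by sandwich ELISA (Aβ35–42 capture, AP-conjugated Aβ1–12 detection, CDP-Star luminescence) against an Aβ42 standard curve.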

Gamma-secretase [3] = experiment: Modulation of gamma secretase in human SH-SY5Y cells overexpressing wild type APP751 assessed as effect on amyloid beta38 level by meso scale discovery; type: cell-based
Gamma-secretase [4] = experiment: Modulation of gamma secretase in human SH-SY5Y cells overexpressing wild type APP751 assessed as effect on amyloid beta40 level by meso scale discovery; type: cell-based
Gamma-secretase [5] = experiment: Modulation of gamma secretase in human SH-SY5Y cells overexpressing wild type APP751 assessed as effect on amyloid beta42 level by meso scale discovery; type: cell-based
[6] = biological target: Gamma-secretase (Homo sapiens) (UniProt Q96BI3+Q9NZ42+Q8WW43+P49768+Q92542+P49810); experiment: Modulation of gamma secretase in human SH-SY5Y cells overexpressing wild type APP751 assessed as effect on total amyloid beta level by meso scale discovery; type: cell-based
Procedure, shortened: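 SHSY5Y cells stably overexpressing wild-type human APP751 treated with the compound over a concentration range. Aβ38, Aβ40, Aβ42 and total Aβ in the medium measured by MSD triplex immunoassay (4G8 detection, 2 h at room temperature). Concentrations back-fitted from standard curves.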

[7] = Metabolic stability in human liver microsomes assessed as parent compound remaining at 1 uM incubated for 30 mins; type: ADME, Microsome; settings: microsomes, 0.5 h, 1 µM
Procedure, shortened: (§1)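 Test compound at 1 μM incubated 30 min with human, rat or mouse liver microsomes (1 mg/mL); parent remaining expressed as %.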

[8] = Metabolic stability in rat liver microsomes assessed as parent compound remaining at 1 uM incubated for 30 mins; type: ADME, Microsome; settings: 0.5 h; procedure, shortened: as §1
[9] = Metabolic stability in mouse liver microsomes assessed as parent compound remaining at 1 uM incubated for 30 mins; type: ADME, Microsome; settings: 0.5 h; procedure, shortened: as §1
Cytochrome P450 3A4 = Cytochrome P450 3A4 (Homo sapiens, UniProt P08684); experiment: Inhibition of recombinant CYP3A4 (unknown origin) by fluorescence-based assay; type: ADME
Cytochrome P450 1A2 = biological target: T1, Cytochrome P450 1A2 (Homo sapiens, UniProt P05177); experiment: Inhibition of recombinant CYP1A2 (unknown origin) by fluorescence-based assay; type: ADME
T1 sequence (P05177 whole entry): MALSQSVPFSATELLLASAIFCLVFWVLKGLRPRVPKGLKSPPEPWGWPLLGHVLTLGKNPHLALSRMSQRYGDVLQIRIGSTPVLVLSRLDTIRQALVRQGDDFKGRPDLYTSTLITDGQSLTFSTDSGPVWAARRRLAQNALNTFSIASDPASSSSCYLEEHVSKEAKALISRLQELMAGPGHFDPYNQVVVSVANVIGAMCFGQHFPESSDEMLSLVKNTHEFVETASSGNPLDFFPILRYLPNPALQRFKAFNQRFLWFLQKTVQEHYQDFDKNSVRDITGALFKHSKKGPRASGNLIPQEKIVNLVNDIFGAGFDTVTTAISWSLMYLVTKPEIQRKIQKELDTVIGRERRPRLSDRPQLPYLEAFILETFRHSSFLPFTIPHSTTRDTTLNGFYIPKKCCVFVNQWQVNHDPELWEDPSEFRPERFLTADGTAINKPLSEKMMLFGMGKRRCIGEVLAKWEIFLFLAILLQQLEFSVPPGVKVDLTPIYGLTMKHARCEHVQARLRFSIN
Procedure, shortened: (§2)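 Recombinant CYP isoforms (five tested) screened for inhibition in fluorescence-based assays; IC50 in μM.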

Cytochrome P450 2C9 = Cytochrome P450 2C9 (Homo sapiens, UniProt P11712); experiment: Inhibition of recombinant CYP2C9 (unknown origin) by fluorescence-based assay; type: ADME; procedure, shortened: as §2
Cytochrome P450 2C19 = Cytochrome P450 2C19 (Homo sapiens, UniProt P33261); experiment: Inhibition of recombinant CYP2C19 (unknown origin) by fluorescence-based assay; type: ADME; procedure, shortened: as §2
Cytochrome P450 2D6 = Cytochrome P450 2D6 (Homo sapiens, UniProt P10635); experiment: Inhibition of recombinant CYP2D6 (unknown origin) by fluorescence-based assay; type: ADME; procedure, shortened: as §2
[10] = biological target: Voltage-gated inwardly rectifying potassium channel KCNH2 (Homo sapiens, UniProt Q12809); experiment: Inhibition of human ERG expressed in HEK293 cells by patch clamp assay; type: cell-based
[11] = Protein binding in plasma (unknown origin); type: ADME, cell-free
[12] = Cmax in CD-1 mouse at 1 mg/kg, iv administered as single dose measured up to 24 hrs; type: ADME, organism-based; design: route intravenous, dose 1 mg/kg, time <=24; settings: in vivo
Procedure, shortened: (§3)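 Male CD-1 mice, 6–8 weeks old, single dose by tail vein (1 mg/kg, 3% NMP/45% PEG300/12% ethanol/40% water) or oral gavage (5 mg/kg, 5% NMP/95% PEG300). Retro-orbital plasma sampled 0.083 (iv only) to 24 h, n=3/timepoint, and analysed by HPLC/MS/MS. Non-compartmental analysis. Half-life taken from the terminal phase using ≥3 non-zero points after Tmax.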

[13] = Tmax in CD-1 mouse at 1 mg/kg, iv administered as single dose measured up to 24 hrs; type: ADME, organism-based; settings: in vivo
Procedure, shortened: (§4)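 Male CD-1 mice, 6–8 weeks old, single tail-vein dose in 3% NMP/45% PEG300/12% ethanol/40% sterile water. Retro-orbital plasma (K3EDTA) taken at 0.083, 0.25, 0.5, 1, 2, 4, 8 and 24 h, n=3/timepoint, analysed by HPLC/MS/MS. Non-compartmental analysis (Model 201, uniform weighting); Tmax read directly from the data.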

[14] = Half life in CD-1 mouse at 1 mg/kg, iv administered as single dose measured up to 24 hrs; type: ADME, organism-based; settings: mouse, in vivo, 1 mg/kg, 24 h; procedure, shortened: as §3
[15] = AUClast in CD-1 mouse at 1 mg/kg, iv administered as single dose measured up to 24 hrs; type: ADME, organism-based; design: route intravenous, dose 1 mg/kg, time <=24; settings: in vivo; procedure, shortened: as §3
[16] = AUC infinity in CD-1 mouse at 1 mg/kg, iv administered as single dose measured up to 24 hrs; type: ADME, organism-based; design: route intravenous, dose 1 mg/kg, time <=24; settings: in vivo; procedure, shortened: as §3
[17] = Volume of distribution at steady state in CD-1 mouse at 1 mg/kg, iv administered as single dose measured up to 24 hrs; type: ADME, organism-based; settings: in vivo; procedure, shortened: as §4
[18] = Bioavailability in CD-1 mouse at 1 mg/kg, iv administered as single dose measured up to 24 hrs; type: ADME, organism-based; settings: in vivo
Procedure, shortened: (§5)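 CD-1 mouse PK after single iv (1 mg/kg) and oral gavage (5 mg/kg) dosing, with plasma sampled to 24 h (n=3/timepoint) and measured by HPLC/MS/MS. F(%) = (AUC0-inf po × Dose iv)/(AUC0-inf iv × Dose po) × 100.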

[19] = Ratio of drug concentration in CD-1 mouse brain to plasma at 5 mg/kg, po measured after 1 hr; type: ADME, organism-based
Procedure, shortened: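 Male CD-1 mice dosed once iv (1 mg/kg) or by oral gavage (5 mg/kg). Brain and plasma collected 1 h post dose (n=3/timepoint). Drug levels by HPLC/MS/MS; brain/plasma ratio calculated from these levels.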

[20] = Cmax in CD-1 mouse at 5 mg/kg, po administered as single dose measured up to 24 hrs; type: ADME, organism-based; design: route oral, dose 5 mg/kg, time <=24; settings: in vivo; procedure, shortened: as §3
[21] = Tmax in CD-1 mouse at 5 mg/kg, po administered as single dose measured up to 24 hrs; type: ADME, organism-based; settings: in vivo
Procedure, shortened: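 Male CD-1 mice, 6–8 weeks old, single oral gavage dose in 5% NMP/95% PEG300. Plasma (K3EDTA, retro-orbital, under isoflurane) taken at 0.25, 0.5, 1, 2, 4, 8 and 24 h, n=3/timepoint, analysed by HPLC/MS/MS. Non-compartmental extravascular analysis (Model 200); Tmax taken directly from the data.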

[22] = AUClast in CD-1 mouse at 5 mg/kg, po administered as single dose measured up to 24 hrs; type: ADME, organism-based; design: route oral, dose 5 mg/kg, time <=24; settings: in vivo; procedure, shortened: as §3
[23] = AUC infinity in CD-1 mouse at 5 mg/kg, po administered as single dose measured up to 24 hrs; type: ADME, organism-based; design: route oral, dose 5 mg/kg, time <=24; settings: in vivo; procedure, shortened: as §3
[24] = Oral bioavailability in CD-1 mouse at 5 mg/kg administered as single dose measured up to 24 hrs; type: ADME, organism-based; settings: in vivo; procedure, shortened: as §5
[25] = Ratio of drug concentration in CD-1 mouse brain to plasma at 1 mg/kg, iv measured after 1 hr
Gamma-secretase [26] = experiment: Inhibition of gamma secretase in human H4 cells overexpressing APP751 transfected with Myc-tagged Notch at 1 to 10 uM incubated for 24 hrs in presence of NICD by Western blot analysis; settings: h4, 24 h

Voltage-gated inwardly rectifying potassium channel KCNH2, sequence (Q12809 whole entry): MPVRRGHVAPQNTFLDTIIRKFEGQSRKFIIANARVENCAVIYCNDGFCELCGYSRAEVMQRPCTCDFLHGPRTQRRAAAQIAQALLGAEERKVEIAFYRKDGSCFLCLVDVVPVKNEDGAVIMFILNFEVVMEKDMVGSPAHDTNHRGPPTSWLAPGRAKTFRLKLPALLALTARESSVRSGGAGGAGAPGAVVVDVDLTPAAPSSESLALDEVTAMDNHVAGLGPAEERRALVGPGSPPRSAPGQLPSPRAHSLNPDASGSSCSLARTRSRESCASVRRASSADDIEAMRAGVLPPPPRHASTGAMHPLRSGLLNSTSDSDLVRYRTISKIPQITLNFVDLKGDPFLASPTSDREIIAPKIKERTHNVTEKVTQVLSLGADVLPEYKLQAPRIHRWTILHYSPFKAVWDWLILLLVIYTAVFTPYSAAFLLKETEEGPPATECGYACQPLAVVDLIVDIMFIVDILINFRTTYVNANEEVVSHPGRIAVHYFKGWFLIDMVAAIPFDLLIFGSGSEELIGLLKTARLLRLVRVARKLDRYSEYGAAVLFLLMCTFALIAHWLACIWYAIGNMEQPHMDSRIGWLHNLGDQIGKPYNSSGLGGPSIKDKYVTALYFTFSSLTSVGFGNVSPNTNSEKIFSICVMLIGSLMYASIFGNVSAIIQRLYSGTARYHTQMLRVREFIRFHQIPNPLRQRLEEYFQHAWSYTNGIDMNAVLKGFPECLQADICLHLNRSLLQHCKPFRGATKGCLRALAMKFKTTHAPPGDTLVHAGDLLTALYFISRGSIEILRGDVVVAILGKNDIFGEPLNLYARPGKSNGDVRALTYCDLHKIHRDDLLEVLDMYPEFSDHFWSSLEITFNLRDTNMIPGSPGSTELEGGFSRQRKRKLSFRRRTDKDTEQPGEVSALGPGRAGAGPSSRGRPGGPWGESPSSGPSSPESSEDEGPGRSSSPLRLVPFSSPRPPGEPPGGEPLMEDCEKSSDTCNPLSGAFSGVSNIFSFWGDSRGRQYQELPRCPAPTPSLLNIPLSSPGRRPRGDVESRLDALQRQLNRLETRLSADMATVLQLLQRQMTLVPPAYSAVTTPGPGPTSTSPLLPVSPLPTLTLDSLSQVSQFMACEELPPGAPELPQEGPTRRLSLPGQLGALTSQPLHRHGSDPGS
Cytochrome P450 2C19, sequence (P33261 whole entry): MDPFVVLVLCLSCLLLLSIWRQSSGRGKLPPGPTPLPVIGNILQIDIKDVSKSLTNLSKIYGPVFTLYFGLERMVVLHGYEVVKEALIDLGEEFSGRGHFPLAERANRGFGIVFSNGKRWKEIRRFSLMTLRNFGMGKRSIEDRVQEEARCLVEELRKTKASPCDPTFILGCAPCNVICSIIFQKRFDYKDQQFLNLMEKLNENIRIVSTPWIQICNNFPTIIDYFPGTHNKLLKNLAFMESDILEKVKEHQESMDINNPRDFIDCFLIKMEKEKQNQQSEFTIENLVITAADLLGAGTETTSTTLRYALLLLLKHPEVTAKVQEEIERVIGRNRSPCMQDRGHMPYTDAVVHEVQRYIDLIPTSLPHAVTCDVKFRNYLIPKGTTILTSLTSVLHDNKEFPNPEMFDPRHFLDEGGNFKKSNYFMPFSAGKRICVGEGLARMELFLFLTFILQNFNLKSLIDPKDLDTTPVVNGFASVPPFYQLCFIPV
Cytochrome P450 2D6, sequence (P10635 whole entry): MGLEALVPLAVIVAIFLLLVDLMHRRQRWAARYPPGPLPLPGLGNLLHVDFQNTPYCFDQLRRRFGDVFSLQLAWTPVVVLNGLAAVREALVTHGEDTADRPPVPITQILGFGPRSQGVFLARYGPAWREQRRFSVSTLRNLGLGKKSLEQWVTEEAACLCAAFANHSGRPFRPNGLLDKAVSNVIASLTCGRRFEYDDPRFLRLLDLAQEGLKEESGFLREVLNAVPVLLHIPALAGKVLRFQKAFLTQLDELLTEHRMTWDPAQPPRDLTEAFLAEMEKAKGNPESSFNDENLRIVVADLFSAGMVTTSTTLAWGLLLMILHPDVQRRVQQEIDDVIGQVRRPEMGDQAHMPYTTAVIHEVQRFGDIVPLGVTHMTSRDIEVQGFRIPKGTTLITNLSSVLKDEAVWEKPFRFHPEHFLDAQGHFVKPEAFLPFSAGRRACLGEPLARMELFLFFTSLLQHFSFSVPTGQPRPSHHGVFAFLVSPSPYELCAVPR
Cytochrome P450 3A4, sequence (P08684 whole entry): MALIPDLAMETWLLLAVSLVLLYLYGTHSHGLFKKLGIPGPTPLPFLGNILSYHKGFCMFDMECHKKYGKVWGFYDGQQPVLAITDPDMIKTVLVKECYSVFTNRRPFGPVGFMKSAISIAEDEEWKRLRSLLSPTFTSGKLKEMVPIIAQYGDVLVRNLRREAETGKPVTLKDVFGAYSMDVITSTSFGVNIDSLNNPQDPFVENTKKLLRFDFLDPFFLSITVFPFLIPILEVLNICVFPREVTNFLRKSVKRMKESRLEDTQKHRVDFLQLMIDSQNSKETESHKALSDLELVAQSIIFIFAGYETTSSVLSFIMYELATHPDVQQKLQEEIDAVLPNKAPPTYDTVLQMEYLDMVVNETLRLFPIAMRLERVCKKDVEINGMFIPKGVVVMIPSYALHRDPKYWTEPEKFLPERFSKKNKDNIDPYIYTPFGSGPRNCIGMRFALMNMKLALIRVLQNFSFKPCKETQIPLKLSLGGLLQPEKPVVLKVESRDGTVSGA
Cytochrome P450 2C9, sequence (P11712 whole entry): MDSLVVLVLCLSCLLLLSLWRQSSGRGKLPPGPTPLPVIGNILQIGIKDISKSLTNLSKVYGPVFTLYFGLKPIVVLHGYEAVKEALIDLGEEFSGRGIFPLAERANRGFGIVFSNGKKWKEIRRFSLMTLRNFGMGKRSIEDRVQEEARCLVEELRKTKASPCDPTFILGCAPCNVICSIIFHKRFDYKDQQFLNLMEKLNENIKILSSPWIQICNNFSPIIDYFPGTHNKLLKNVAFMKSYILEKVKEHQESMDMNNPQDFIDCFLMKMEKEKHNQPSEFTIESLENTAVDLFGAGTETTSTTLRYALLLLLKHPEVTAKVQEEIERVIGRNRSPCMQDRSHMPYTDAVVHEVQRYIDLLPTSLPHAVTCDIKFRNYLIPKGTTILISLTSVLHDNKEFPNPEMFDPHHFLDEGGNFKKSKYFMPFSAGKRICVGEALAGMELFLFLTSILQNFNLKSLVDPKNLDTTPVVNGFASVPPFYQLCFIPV

## CCn1nc2c(c1Nc1nc(-c3ccc(-n4cnc(C)c4)c(OC)n3)cs1)CCCC2
[1]
  solubility kinetic: 4.5 µM (≈ 1.96 µg/mL)
Gamma-secretase [2]
  IC50: 0.06 µM
Gamma-secretase [3]
  EC50: 0.305 µM
Gamma-secretase [4]
  IC50: 0.104 µM
Gamma-secretase [5]
  IC50: 0.058 µM
[6]
  Activity: inactive
[7]
  Stabilty: 36%
[8]
  Stabilty: 71%
[9]
  Stabilty: 64%
Cytochrome P450 3A4
  IC50: 3.7 µM
Cytochrome P450 1A2
  IC50: > 100 µM
Cytochrome P450 2C9
  IC50: 9 µM
Cytochrome P450 2C19
  IC50: 5.9 µM
Cytochrome P450 2D6
  IC50: > 100 µM
[10]
  IC50: 8.6 µM
[11]
  PPB: 99.6%
[12]
  Cmax: 824 ng/mL
[13]
  Tmax: 4.98 min
[14]
  t1/2: 30 min
[15]
  AUClast: 443 ng·h/mL
[16]
  AUC: 463 ng·h/mL
[17]
  Vdss: 1.413 L/kg
[18]
  F: 100%
[19]
  BPR: 0.4
[20]
  Cmax: 705 ng/mL
[21]
  Tmax: 15 min
[22]
  AUClast: 1089 ng·h/mL
[23]
  AUC: 1243 ng·h/mL
[24]
  F: 53.7%
[25]
  BPR: 0.4
Gamma-secretase [26]
  inhibition (INH): Not Active
